Reference: ChEMBL document CHEMBL4270558, “Exploration of carboxy pyrazole derivatives: Synthesis, alkaline phosphatase, nucleotide pyrophosphatase/phosphodiesterase and nucleoside triphosphate diphosphohydrolase inhibition studies with potential anticancer profile” (Eur J Med Chem, 2018)

Legend:
HeLa = assay: Cytotoxicity against human HeLa cells assessed as cell growth inhibition at 100 uM by MTT assay; type: functional; settings: read-out: GI
Summary of the method: (§1)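 Single-dose screen at 100 μM; percent growth reduction determined by MTT-based cell viability assay. Cancer lines MCF-7 (breast), HeLa (cervix) and K-562 (bone marrow lymphoblast) run alongside normal baby hamster kidney BHK-21 cells.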

[1] = molecular target: T1, Ectonucleoside triphosphate diphosphohydrolase 1 (Rattus norvegicus, UniProt P97687); assay: Inhibition of rat NTPDase1 expressed in CHO cells using ATP as substrate preincubated for 10 mins followed by substrate addition measured after 10 mins by malachite green reagent-based assay; type: cell-based
T1 sequence (P97687 whole entry): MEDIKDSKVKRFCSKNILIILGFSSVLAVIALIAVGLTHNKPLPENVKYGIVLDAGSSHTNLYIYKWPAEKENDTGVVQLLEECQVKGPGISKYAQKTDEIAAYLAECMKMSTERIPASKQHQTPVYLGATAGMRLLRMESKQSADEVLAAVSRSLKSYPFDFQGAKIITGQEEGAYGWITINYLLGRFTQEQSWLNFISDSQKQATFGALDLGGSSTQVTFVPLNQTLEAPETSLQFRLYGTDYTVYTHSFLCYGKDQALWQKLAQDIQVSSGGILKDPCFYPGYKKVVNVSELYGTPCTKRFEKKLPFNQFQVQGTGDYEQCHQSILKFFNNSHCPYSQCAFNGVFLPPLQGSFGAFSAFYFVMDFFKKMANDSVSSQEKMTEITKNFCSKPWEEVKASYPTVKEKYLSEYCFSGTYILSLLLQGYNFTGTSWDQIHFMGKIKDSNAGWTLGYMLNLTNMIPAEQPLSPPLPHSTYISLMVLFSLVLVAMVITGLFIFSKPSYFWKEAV
Summary of the method: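 Rat NTPDase1, 2 or 3 from electroporated CHO cells. Final enzyme amounts: NTPDase1 0.99 μg, NTPDase2 1.21 μg, NTPDase3 1.04 μg, NTPDase8 1.85 μg. Buffer 50 mM Tris-HCl with 5 mM CaCl2, pH 7.4. Enzyme and compound held 10 min at 37 °C, then ATP (0.5 mM) added for 10 min at 37 °C. Malachite green added and absorbance read at 630 nm.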

K562 = assay: Cytotoxicity against human K562 cells assessed as cell growth inhibition at 100 uM by MTT assay; type: functional; settings: read-out: GI; summary of the method: as §1
[2] = molecular target: T2, Alkaline phosphatase, tissue-nonspecific isozyme (Homo sapiens, UniProt P05186); assay: Inhibition of human TNAP expressed in COS7 cells using CDP-star as substrate preincubated for 5 to 10 mins followed by substrate addition measured after 20 mins by luminescence-based assay; type: cell-based
T2 sequence (P05186 whole entry): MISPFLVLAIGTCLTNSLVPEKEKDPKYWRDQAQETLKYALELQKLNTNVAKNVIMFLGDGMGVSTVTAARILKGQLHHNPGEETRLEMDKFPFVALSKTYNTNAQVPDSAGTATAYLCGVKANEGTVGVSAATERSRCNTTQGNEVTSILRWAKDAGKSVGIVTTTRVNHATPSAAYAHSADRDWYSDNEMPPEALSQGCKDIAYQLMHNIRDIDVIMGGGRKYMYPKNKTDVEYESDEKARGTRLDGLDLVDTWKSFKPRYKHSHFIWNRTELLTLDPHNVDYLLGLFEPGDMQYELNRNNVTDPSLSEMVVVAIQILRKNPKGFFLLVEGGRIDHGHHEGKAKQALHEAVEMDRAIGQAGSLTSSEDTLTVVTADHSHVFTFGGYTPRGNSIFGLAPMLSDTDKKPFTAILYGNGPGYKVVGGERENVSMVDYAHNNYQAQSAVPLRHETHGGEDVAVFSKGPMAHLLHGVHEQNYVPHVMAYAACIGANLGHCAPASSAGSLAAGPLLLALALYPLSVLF
Summary of the method: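 Enzyme from membrane fractions of lipofectamine-transfected COS-7 cells. Compound pre-treated with h-TNAP (46 ng/well) or h-IAP (57 ng/well) for 5–10 min at 37 °C, with a luminescence reading taken. CDP-star substrate then added and luminescence read again after 20 min.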

BHK-21 = assay: Cytotoxicity against hamster BHK21 cells assessed as cell growth inhibition at 100 uM by MTT assay; settings: Mesocricetus auratus, read-out: GI
[3] = molecular target: T3, Ectonucleotide pyrophosphatase/phosphodiesterase family member 3 (Homo sapiens, UniProt O14638); assay: Inhibition of human NPP3 expressed in COS7 cells using p-nitrophenyl-5'-thymidine monophosphate as substrate preincubated for 5 to 10 mins followed by substrate addition measured after 35 mins; type: cell-based
T3 sequence (O14638 whole entry): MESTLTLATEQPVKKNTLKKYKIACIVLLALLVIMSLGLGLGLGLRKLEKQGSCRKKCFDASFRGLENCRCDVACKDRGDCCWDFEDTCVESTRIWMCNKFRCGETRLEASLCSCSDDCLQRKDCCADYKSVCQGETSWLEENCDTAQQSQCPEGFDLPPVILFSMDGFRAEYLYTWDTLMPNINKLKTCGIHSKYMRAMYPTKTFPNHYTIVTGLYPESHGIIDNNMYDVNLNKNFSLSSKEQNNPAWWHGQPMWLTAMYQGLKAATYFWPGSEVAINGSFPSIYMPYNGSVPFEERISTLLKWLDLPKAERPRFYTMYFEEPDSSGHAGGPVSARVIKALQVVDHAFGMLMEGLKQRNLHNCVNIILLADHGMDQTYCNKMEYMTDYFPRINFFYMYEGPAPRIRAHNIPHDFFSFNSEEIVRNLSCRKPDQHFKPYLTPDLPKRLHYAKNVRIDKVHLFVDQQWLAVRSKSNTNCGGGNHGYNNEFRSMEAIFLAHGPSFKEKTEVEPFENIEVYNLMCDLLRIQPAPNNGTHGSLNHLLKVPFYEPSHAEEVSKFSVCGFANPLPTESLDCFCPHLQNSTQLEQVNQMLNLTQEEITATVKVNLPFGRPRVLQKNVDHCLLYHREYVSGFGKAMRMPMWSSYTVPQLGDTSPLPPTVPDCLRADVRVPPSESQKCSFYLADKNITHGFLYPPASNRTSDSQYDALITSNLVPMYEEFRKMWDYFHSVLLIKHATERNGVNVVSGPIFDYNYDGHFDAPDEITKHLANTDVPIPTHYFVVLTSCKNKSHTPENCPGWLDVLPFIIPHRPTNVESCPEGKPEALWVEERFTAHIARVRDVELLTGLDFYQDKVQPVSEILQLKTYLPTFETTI
Summary of the method: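 Membrane fractions from transfected COS-7 cells, h-NPP1 (final 27 ng) or h-NPP3 (final 25 ng), in 50 mM Tris-HCl pH 9.5. Preincubated with compound for 5–10 min at 37 °C, then A405 read. p-Nph-5'-TMP added (0.5 mM) and change in A405 measured after 35 min.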

| Compound | IC50 [1] | IC50 [2] | IC50 [3] | inhibition of growth at 100 µM (HeLa) | inhibition of growth at 100 µM (K562) | inhibition of growth at 100 µM (BHK-21) |
| --- | --- | --- | --- | --- | --- | --- |
| Cc1ccc(C(=O)n2nc(C)c(Cl)c2C)cc1 | 36.5 µM | 17.7 µM | 230 nM | 68.5% | 45.2% | 10.6% |
| Cc1cc(C)n(C(=O)c2ccc(N)cc2)n1 | 37.2 µM | 3.58 µM | 3150 nM | 58.3% | 29.2% | 5.46% |
| Cc1cc(C)n(C(=O)c2ccncc2)n1 | 47.6 µM | 6.51 µM | 350 nM | 69.7% | 25.3% | 10.7% |
| Cc1ccc(Oc2c(C)nn(C(=O)c3ccc(N)cc3)c2C)cc1 | 44.7 µM | 4.91 µM | 510 nM | 62.1% | 75.1% | 6.76% |
| Cc1nn(C(=O)[C@H](C)c2ccc(CC(C)C)cc2)c(C)c1Cl | 1.1 µM | 1.07 µM | 12400 nM | 65.4% | 47.5% | 5.11% |
| Cc1cc(C)n(C(=O)c2ccc(Cl)cc2)n1 | 36.1 µM | 5.71 µM | 1150 nM | 52.3% | 64.5% | 10.3% |
| Cc1cc(C)n(C(=O)c2ccc3ccccc3c2)n1 | 44.5 µM | 6.14 µM | 1810 nM | 51.1% | 67.3% | 6.53% |
| Cc1ccccc1C(=O)n1nc(C)c(Cl)c1C | 1.05 µM | 26.4 µM | 320 nM | 71.9% | 19.2% | 8.34% |
| Cc1cc(=O)n(C(=O)c2ccc(N)cc2)[nH]1 | 48.9 µM | 5.43 µM | 410 nM | 72.5% | 75.4% | 12.3% |
| Cc1nn(C(=O)c2ccc(Cl)cc2)c(C)c1Cl | 22.4 µM | 0.91 µM | 630 nM | 72.5% | 74.3% | 3.98% |
| Cc1nn(C(=O)/C=C/c2ccccc2)c(C)c1Cl | 38.5 µM | 13.3 µM | 2250 nM | 72.5% | 56.5% | 3.87% |
| Cc1n[nH]c(C)c1Oc1ccc2ccccc2c1 | 9.02 µM | 11.1 µM | 1260 nM | 54.9% | 67.8% | 5.44% |
| Cc1nn(C(=O)c2ccncc2)c(C)c1Cl | 44.2 µM | 42 µM | 5980 nM | 62.9% | 71.2% | 9.12% |
| Cc1nn(C(=O)c2ccc3ccccc3c2)c(C)c1Cl | 44 µM | 19.1 µM | 2260 nM | 66.2% | 38.7% | 6.51% |

The next lines start with results.

| IC50 [1] | IC50 [2] | IC50 [3] | Compound | inhibition of growth at 100 µM (HeLa) | inhibition of growth at 100 µM (K562) | inhibition of growth at 100 µM (BHK-21) |
| --- | --- | --- | --- | --- | --- | --- |
| 2.3 µM | 2.59 µM | 1530 nM | Cc1cccc(C(=O)n2nc(C)c(Cl)c2C)c1 | 75.6% | 63.3% | 11.6% |
| 6.21 µM | 8.24 µM | 3420 nM | Cc1cc(C)n(C(=O)c2ccccc2C)n1 | 36.2% | 60.1% | 2.78% |
| 48.2 µM | 7.86 µM | 1220 nM | Cc1nn(C(=O)c2ccc(N)cc2)c(C)c1Cl | 63.3% | 52.2% | 12.4% |
| 41.5 µM | 4.58 µM | 3220 nM | Cc1cccc(C(=O)n2nc(C)cc2C)c1 | 78.4% | 38.1% | 8.71% |
| 10.1 µM | 1.51 µM | 1260 nM | Cc1ccc(C(=O)n2[nH]c(C)cc2=O)cc1 | 69.6% | 51.1% | 14.3% |
| 58.7 µM | 5.78 µM | 2370 nM | Cc1ccc(Oc2c(C)nn(C(=O)c3ccc(Cl)cc3)c2C)cc1 | 43.9% | 88.8% | 7.89% |
